From ChEMBL document CHEMBL1135775 (J Med Chem, 2002)
Values joined by “and” are separate entries in the source; they are usually repeats but may differ in a detail not shown here. Equal values may be shown once.

Key:
[1] = Ratio of the IC50 value of Mazindol to that of the compound.; type: functional
[2] = target: T1, Sodium-dependent dopamine transporter (Homo sapiens, UniProt Q01959); assay: Inhibition of dopamine uptake in HEK cells expressing human dopamine transporter (hDAT); type: functional, cell-based, HEK293
How it was run: (§1)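 Scraped HEK293 cells expressing hSERT or hDAT in Krebs-HEPES, preincubated 10 min at 25 °C with test compound. Uptake started with [3H]serotonin or [3H]dopamine (20 nM final), stopped after 10 min by filtration on PEI-soaked GF/C filters.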

[3] = target: T2, Sodium-dependent serotonin transporter (Homo sapiens, UniProt P31645); assay: Inhibition of 5-HT uptake in HEK cells expressing human serotonin transporter (hSERT); type: functional, cell-based, HEK293; how it was run: as §1
[4] = target: Monoamine transporters; Norepinephrine & dopamine (Homo sapiens) (UniProt Q01959+P23975); assay: Selectivity ratio as ratio of IC50 value against NET to that of DAT; type: protein assay
[5] = target: T2, Sodium-dependent serotonin transporter; assay: Displacement of [125I]- RTI-55 from Serotonin transporter expressed in HEK cells; type: cell-based, HEK293
How it was run: (§2)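 Membranes from HEK293 cells expressing hDAT, hSERT or hNET (10–15 μg protein) preincubated 10 min with test compound in Krebs-HEPES pH 7.4. Two or three experiments in duplicate; IC50 converted to Ki by Cheng-Prusoff.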

[6] = Discrimination ratio against DAT as ratio of IC50 to that of Ki uptake to DAT.; type: functional
[7] = target: T3, Sodium-dependent noradrenaline transporter (Homo sapiens, UniProt P23975); assay: Inhibition of NE uptake in HEK cells expressing human noradrenaline transporter (hNET); type: functional, cell-based, HEK293
[8] = target: T1, Sodium-dependent dopamine transporter; assay: Displacement of [125I]- RTI-55 from Dopamine transporter expressed in HEK cells; type: cell-based, HEK293; how it was run: as §2
[9] = Discrimination ratio against SERT as ratio of IC50 to that of Ki uptake to SERT.; type: functional
[10] = target: Monoamine transporters; serotonin & dopamine (Homo sapiens) (UniProt P31645+Q01959); assay: Selectivity ratio as ratio of IC50 value against SERT to that of DAT; type: protein assay
[11] = target: T3, Sodium-dependent noradrenaline transporter; assay: Displacement of [125I]RTI-55 from human Norepinephrine transporter expressed in HEK cells; type: cell-based, HEK293
[12] = Discrimination ratio against NET as ratio of IC50 to that of Ki uptake to NET.; type: functional
[13] = target: Sodium-dependent dopamine transporter (Rattus norvegicus, UniProt P23977); assay: Ability to displace [3H]WIN-35428 from Dopamine Transporter of rat striatal membrane
How it was run: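 Rat striatum (male Sprague-Dawley, 200-225 g) homogenised in ice-cold sucrose phosphate buffer pH 7.4, washed, resuspended at 10 mg/mL. Filtration on PEI-soaked GF/B filters, scintillation counting. Four experiments in triplicate.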

[14] = target: T3, Sodium-dependent noradrenaline transporter; assay: Ability to displace [125I]- RTI-55 binding at the Norepinephrine transporter site on HEK cells expressing cDNA for the human transporter (hNET); type: cell-based, HEK293
How it was run: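 Membranes from HEK293 cells expressing hDAT, hSERT or hNET (10–15 μg protein) preincubated 10 min with test compound in Krebs-HEPES pH 7.4. Then 40–80 pM [125I]RTI-55 added, 90 min at 25 °C, GF/C filtration. […] Two or three experiments in duplicate; IC50 converted to Ki by Cheng-Prusoff.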

[15] = target: T1, Sodium-dependent dopamine transporter; assay: Ability to block the uptake of […] at the Dopamine transporter of HEK cells expressing cDNA for the human transporter (hDAT); type: functional, cell-based, HEK293
[16] = target: Sodium-dependent dopamine transporter (Rattus norvegicus) (UniProt P23977); assay: Ability to displace [3H]WIN-35428 from Dopamine Transporter of rat striatal membrane at a concentration of 10 E-6 M
Sequence of Sodium-dependent dopamine transporter (Rattus norvegicus) (P23977 whole entry): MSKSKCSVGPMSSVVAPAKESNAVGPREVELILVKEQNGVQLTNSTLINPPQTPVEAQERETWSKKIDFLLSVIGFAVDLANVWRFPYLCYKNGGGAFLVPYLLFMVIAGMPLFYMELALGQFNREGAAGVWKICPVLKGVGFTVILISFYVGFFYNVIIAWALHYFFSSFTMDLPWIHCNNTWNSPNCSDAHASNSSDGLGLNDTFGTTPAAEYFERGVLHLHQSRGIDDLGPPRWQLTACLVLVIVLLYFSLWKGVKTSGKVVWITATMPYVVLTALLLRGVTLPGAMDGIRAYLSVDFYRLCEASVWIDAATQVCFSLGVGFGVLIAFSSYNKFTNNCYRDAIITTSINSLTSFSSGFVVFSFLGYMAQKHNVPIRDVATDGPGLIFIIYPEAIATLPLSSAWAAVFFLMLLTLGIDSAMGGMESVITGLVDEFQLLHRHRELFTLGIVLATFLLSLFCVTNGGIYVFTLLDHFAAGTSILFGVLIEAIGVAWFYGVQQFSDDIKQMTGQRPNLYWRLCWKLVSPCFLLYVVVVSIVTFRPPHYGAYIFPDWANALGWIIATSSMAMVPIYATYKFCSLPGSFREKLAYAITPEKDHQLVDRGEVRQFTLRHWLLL

Sequence of Sodium-dependent dopamine transporter (Rattus norvegicus, UniProt P23977) (P23977 whole entry): as above
Sequence of Monoamine transporters; serotonin & dopamine (Homo sapiens) (P31645 whole entry, looked up): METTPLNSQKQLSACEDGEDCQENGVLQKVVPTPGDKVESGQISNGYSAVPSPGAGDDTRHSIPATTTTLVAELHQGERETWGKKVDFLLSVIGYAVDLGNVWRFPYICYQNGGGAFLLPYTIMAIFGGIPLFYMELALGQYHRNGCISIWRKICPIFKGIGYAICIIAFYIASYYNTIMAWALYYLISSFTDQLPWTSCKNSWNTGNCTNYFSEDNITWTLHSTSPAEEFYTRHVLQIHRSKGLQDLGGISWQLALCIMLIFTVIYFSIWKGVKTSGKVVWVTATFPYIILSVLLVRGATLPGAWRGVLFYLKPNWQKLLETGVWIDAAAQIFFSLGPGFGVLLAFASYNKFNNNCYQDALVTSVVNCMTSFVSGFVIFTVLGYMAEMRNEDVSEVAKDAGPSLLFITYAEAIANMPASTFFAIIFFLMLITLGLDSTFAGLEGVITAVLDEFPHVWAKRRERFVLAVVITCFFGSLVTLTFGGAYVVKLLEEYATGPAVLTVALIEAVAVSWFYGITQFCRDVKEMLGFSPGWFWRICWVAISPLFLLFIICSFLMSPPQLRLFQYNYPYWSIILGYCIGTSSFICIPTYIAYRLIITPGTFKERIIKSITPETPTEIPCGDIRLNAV
Sequence of Monoamine transporters; serotonin & dopamine (Homo sapiens) (Q01959 whole entry, looked up): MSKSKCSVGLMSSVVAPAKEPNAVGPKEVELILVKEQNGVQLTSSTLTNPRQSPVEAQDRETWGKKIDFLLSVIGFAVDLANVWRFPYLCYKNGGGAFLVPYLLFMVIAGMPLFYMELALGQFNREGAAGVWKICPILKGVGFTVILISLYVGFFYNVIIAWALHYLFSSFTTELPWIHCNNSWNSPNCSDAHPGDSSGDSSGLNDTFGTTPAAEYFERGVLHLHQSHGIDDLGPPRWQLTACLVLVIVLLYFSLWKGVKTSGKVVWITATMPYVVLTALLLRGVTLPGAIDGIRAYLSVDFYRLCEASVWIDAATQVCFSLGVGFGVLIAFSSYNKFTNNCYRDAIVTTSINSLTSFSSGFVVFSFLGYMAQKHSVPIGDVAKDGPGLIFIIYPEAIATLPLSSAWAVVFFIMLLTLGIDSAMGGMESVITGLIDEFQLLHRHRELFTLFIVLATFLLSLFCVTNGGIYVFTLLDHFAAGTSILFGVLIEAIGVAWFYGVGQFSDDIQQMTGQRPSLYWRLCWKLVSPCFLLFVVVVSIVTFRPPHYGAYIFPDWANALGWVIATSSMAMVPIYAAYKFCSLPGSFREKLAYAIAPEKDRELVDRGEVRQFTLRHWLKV
T2 sequence (P31645 whole entry): as the sequence (P31645 whole entry, looked up) above
T3 sequence (P23975 whole entry): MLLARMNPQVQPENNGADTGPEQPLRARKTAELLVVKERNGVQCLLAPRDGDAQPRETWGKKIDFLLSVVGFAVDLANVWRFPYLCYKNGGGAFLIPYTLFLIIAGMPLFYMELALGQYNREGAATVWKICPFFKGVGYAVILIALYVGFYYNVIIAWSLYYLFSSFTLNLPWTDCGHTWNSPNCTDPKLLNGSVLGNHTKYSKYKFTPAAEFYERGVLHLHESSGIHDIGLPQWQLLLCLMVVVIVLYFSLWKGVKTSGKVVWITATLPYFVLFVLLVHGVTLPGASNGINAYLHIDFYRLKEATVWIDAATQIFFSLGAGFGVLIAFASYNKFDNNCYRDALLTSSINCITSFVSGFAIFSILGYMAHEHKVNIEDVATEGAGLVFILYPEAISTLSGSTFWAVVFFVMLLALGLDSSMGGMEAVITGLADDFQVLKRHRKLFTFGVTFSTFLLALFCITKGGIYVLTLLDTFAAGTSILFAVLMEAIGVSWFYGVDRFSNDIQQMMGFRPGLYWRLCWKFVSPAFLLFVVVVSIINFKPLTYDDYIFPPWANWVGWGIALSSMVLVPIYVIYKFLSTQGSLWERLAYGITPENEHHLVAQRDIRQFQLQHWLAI
Sequence of Monoamine transporters; Norepinephrine & dopamine (Homo sapiens) (P23975 whole entry, looked up): as the sequence (P23975 whole entry) above
Sequence of Monoamine transporters; Norepinephrine & dopamine (Homo sapiens) (Q01959 whole entry, looked up): as the sequence (Q01959 whole entry, looked up) above
T1 sequence (Q01959 whole entry): as the sequence (Q01959 whole entry, looked up) above

Work on OC1(c2ccncc2)c2ccccc2C2=NCCN21 (stereo not given) yielded a Ratio [1] of 0.1.

For OC1(c2ccc3c(c2)OCO3)c2ccccc2C2=NCCN21 (stereo not given), the Ratio [1] was 0.4.

For OC1(c2ccc(Cl)cc2)c2cc(Cl)c(Cl)cc2C2=NCCN21 (stereo not given), the IC50 [2] was 6 nM, the IC50 [3] was 444 nM and the Ratio [4] was 38. The Ki [5] was 1350 nM, the Ratio [6] was 5.7 and the IC50 [7] was 10 nM. For the same compound, the Ki [8] was 1.05 nM, the Ratio [9] was 0.3 and the Ratio [1] was 0.6. It also gave a Ratio [10] of 1280, a Ki [11] of 40 nM and a Ratio [12] of 0.3.

In the case of COc1ccc(C2(O)c3ccccc3C3=NCCN32)cc1 (stereo not given), the Ratio [1] is reported as 0.4.

OC1(c2ccccn2)c2ccccc2C2=NCCN21 (stereo not given) showed a Ratio [1] of less than 0.002.

Oc1ccc(C2(O)c3ccccc3C3=NCCCN32)cc1 (stereo not given) showed an IC50 [2] of 59 nM, an IC50 [3] of 60 nM and a Ratio [4] of 4.4. The Ki [5] was 77 nM, the Ratio [6] was 0.7 and the IC50 [7] was 1.9 nM. The Ki [8] was 87.1 nM, the Ratio [9] was 0.8 and the Ratio [1] was 2.4. The Ratio [10] was 0.9, the Ki [11] was 380 nM and the Ratio [12] was 0.005.

Work on CN(C)Cc1ccc(C2(O)c3ccccc3C3=NCCN32)cc1 (stereo not given) yielded a Ratio [1] of 0.003.

Work on Clc1ccc(C2c3ccccc3C3=NCCN32)cc1 (stereo not given) yielded an IC50 [2] of 6 nM, an IC50 [3] of 15 nM and a Ki [5] of 26 nM. It also gave an IC50 [7] of 6.9 nM, a Ki [8] of 23 nM and a Ratio [1] of 1.4. For the same compound, the Ki [11] was 170 nM.

For COC1(c2ccc(Cl)cc2)c2ccccc2C2=NCCN21 (stereo not given), the Ratio [1] was 0.008 and the IC50 [13] was 1010 nM.

In the case of COc1cccc2c1C1=NCCN1C2(O)c1ccc(Cl)cc1 (stereo not given), the IC50 [2] is reported as 42 nM, the IC50 [3] is reported as 280 nM and the Ratio [4] is reported as 2.3. It also gave a Ki [5] of 870 nM, a Ratio [6] of 14.5 and an IC50 [7] of 4.7 nM. For the same compound, the Ki [8] was 2.9 nM, the Ratio [9] was 0.3 and the Ratio [1] was 9. It also gave a Ratio [10] of 300, a Ki [11] of 6.8 nM and a Ratio [12] of 0.7.

Compound OC1(c2ccc3c(c2)OCO3)c2ccccc2C2=NCCCN21 (stereo not given) has a Ki [14] of 8.8 nM, an IC50 [3] of 83 nM and a Ratio [4] of 3.5. It also gave an IC50 [15] of 2.21 nM, a Ki [5] of 25.6 nM and a Ratio [6] of 0.8. It also gave an IC50 [7] of 0.62 nM, a Ki [8] of 2.55 nM and a Ratio [9] of 3.2. It also gave a Ratio [10] of 10, an IC50 [13] of 1.94 nM and a Ratio [12] of 0.07.

In the case of OC1(c2ccccc2)c2cc(Cl)ccc2C2=NCCN21 (stereo not given), the Ratio [1] is reported as 0.1.

COc1ccc(C2(O)c3ccccc3C3=NCCCN32)cc1OC (stereo not given) showed a Ratio [1] of 0.1.

OC1(c2ccc(Cl)cc2)c2ccccc2C2=NCCN21 (stereo not given) [MAZINDOL] gave an IC50 [3] of 94 nM and an IC50 [7] of 4.9 nM.

OC1(c2ccccc2)c2ccccc2C2=NCCN21 (stereo not given) gave an IC50 [2] of 730 nM, an IC50 [3] of 2140 nM and a Ratio [4] of 0.1. For the same compound, the Ki [5] was 1760 nM, the Ratio [6] was 0.7 and the IC50 [7] was 2.8 nM. For the same compound, the Ki [8] was 1070 nM, the Ratio [9] was 1.2 and the Ratio [1] was 0.1. The Ratio [10] was 1.6, the Ki [11] was 100 nM and the Ratio [12] was 0.03.

In the case of OC1(c2ccccc2)c2c(Cl)cccc2C2=NCCN21 (stereo not given), the Ratio [1] is reported as 0.1.

In the case of Cc1cc(C)c2c(c1)C1=NCCN1C2(O)c1ccc(Cl)cc1 (stereo not given), the Ratio [1] is reported as 0.6.

In the case of OC1(c2cccnc2)c2ccccc2C2=NCCN21 (stereo not given), the Ratio [1] is reported as 0.013.

Compound C=CCOc1ccc(C2(O)c3ccccc3C3=NCCCN32)cc1 (stereo not given) has a Ratio [1] of 0.1.

With C=CCOc1cccc(C2(O)c3ccccc3C3=NCCCN32)c1 (stereo not given) the Ratio [1] was 0.2 and the IC50 [13] was 219 nM.

In the case of COc1cc(C2(O)c3ccccc3C3=NCCN32)cc(OC)c1OC (stereo not given), the Ratio [1] is reported as less than 0.002.

Compound Cc1ccc(C2(O)c3ccccc3C3=NCCN32)cc1 (stereo not given) has a Ratio [1] of 0.1.

Compound OC1(c2ccc(OCc3ccccc3)cc2)c2ccccc2C2=NCCCN21 (stereo not given) has a Ratio [1] of 0.1.

OC1(c2ccc(Cl)cc2)c2c(ccc3c2OCO3)C2=NCCN21 (stereo not given) showed a Ratio [1] of 0.1.

Work on COc1ccc(C2(O)c3ccccc3C3=NCCCN32)cc1 (stereo not given) yielded an IC50 [2] of 30.4 nM, an IC50 [3] of 94 nM and a Ratio [4] of 2.3. For the same compound, the Ki [5] was 55.9 nM, the Ratio [6] was 0.8 and the IC50 [7] was 4.1 nM. For the same compound, the Ki [8] was 36.2 nM, the Ratio [9] was 1.7 and the Ratio [1] was 3.2. For the same compound, the Ratio [10] was 1.5, the Ki [11] was 84 nM and the Ratio [12] was 0.05.

For OC1(c2cccc(C(F)(F)F)c2)c2ccccc2C2=NCCN21 (stereo not given), the Ratio [1] was 0.04.

In the case of COc1ccc(C2(O)c3ccccc3C3=NCCN32)cc1OC (stereo not given), the Ratio [1] is reported as 0.001.

For CC1(c2ccc(Cl)cc2)c2ccccc2C2=NCCCN21 (stereo not given), the Ratio [1] was 0.3.

OC1(c2ccc(C(F)(F)F)cc2)c2ccccc2C2=NCCN21 (stereo not given) showed a Ratio [1] of 0.03.

Work on COC(=O)c1ccc(C2(O)c3ccccc3C3=NCCN32)cc1 (stereo not given) yielded a Ratio [1] of 0.002.

In the case of COCC1(c2ccc(Cl)cc2)c2ccccc2C2=NCCCN21 (stereo not given), the Ratio [1] is reported as less than 0.002.

In the case of OC1(c2ccc(-c3ccccc3)cc2)c2ccccc2C2=NCCN21 (stereo not given), the inhibition [16] is reported as 14.1% and the Ratio [1] is reported as less than 0.002.

Work on COc1cccc2c1C(O)(c1ccc(Cl)cc1)N1CCN=C21 (stereo not given) yielded an IC50 [2] of 60 nM, an IC50 [3] of 3600 nM and a Ratio [4] of 2.2. The Ki [5] was 1990 nM, the Ratio [6] was 5.8 and the IC50 [7] was 1.73 nM. For the same compound, the Ki [8] was 10.3 nM, the Ratio [9] was 1.8 and the Ratio [1] was 0.6. For the same compound, the Ratio [10] was 193, the Ki [11] was 23.1 nM and the Ratio [12] was 0.07.

Work on OC1(c2ccc(Cl)cc2)c2cccc(F)c2C2=NCCN21 (stereo not given) yielded an IC50 [2] of 91 nM, an IC50 [3] of 129 nM and a Ratio [4] of 0.04. It also gave a Ki [5] of 38.1 nM, a Ratio [6] of 4 and an IC50 [7] of 5 nM. For the same compound, the Ki [8] was 23.1 nM, the Ratio [9] was 3.4 and the Ratio [1] was 3.5. The Ratio [10] was 1.65, the Ki [11] was 0.9 nM and the Ratio [12] was 5.6.

With OC1(c2ccc(Cl)cc2)c2ccccc2C2=NCCCN21 (stereo not given) the IC50 [2] was 3.7 nM, the IC50 [3] was 53 nM and the Ratio [4] was 10.6. The Ratio [6] was 2.2, the IC50 [7] was 4.9 nM and the Ratio [9] was 1.4. The Ratio [1] was 8.1 and 10.1, the Ratio [10] was 23 and the Ratio [12] was 2.2.

For COc1ccc2c(c1)C(O)(c1ccc(Cl)cc1)N1CCN=C21 (stereo not given), the IC50 [2] was 16.7 nM, the IC50 [3] was 1960 nM and the Ratio [4] was 3.9. It also gave a Ki [5] of 1030 nM, a Ratio [6] of 2.8 and an IC50 [7] of 1.46 nM. It also gave a Ki [8] of 6 nM, a Ratio [9] of 1.9 and a Ratio [1] of 3.2. For the same compound, the Ratio [10] was 172, the Ki [11] was 23 nM and the Ratio [12] was 0.06.

With OC1(c2ccc3c(c2)OCCO3)c2ccccc2C2=NCCN21 (stereo not given) the Ratio [1] was 0.03.

In the case of OC1(c2ccc(Cl)cc2)c2cccc(-c3ccccc3)c2C2=NCCN21 (stereo not given), the Ratio [1] is reported as 0.1.
